Bioassay records: PubChem BioAssay, Sanford-Burnham Center for Chemical Genomics
SENP7 block: SENP7 protease inhibition | Q9BQF6 | recombinant SENP7, Z-RLRGG-aminoluciferin luminescence, 40 min | inhibition, % at 5 µM | actives 1.5% (n = 330,000) | AID 434973;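 active = inhibition above about 50% at the single test dose, limit read from the data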;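 note: plate controls were DMSO with enzyme for no effect and no enzyme buffer wells for full effect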
Target sequence (Q9BQF6 706-1050 limits assumed): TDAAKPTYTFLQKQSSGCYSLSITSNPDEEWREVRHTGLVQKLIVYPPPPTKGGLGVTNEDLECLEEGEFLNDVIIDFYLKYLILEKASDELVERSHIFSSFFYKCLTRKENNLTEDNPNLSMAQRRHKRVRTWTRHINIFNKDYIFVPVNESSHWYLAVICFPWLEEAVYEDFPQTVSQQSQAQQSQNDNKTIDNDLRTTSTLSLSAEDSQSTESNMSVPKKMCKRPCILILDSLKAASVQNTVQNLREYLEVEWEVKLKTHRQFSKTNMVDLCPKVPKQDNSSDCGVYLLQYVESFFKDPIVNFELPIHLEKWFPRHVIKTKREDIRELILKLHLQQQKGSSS
UBC13 polyUb: inhibitors of human UBC13 polyubiquitin chain formation. P61088. TR-FRET. inhibition, % at 20 µM. actives 0.47% (n = 330,000). AID 485273; in the data active = inhibition above about 45%, passing the limit was not always enough
SENP8 block-1: inhibitors of human SENP8 protease | recombinant SENP8, Nedd8 substrate fluorescence | inhibition, % at 20 µM | actives 0.64% (n = 360,000); in the data active = inhibition mostly above about 40%, no sharp cut-off; inactive = mostly below about 27%
SENP8 block-2: blocks the human protease SENP8 | Q96LD8 | purified SENP8, Z-RLRGG-aminoluciferin cleavage, luminescence | inhibition, % at 10 µM | actives 1.2% (n = 330,000) | AID 2540; in the data active = inhibition above about 50%
SENP6 block: inhibitors of human SENP6 protease | Recombinant SENP6 catalytic domain, aminoluciferin luminescence | Q9GZR1 | AID 2599 | inhibition, % at 10 µM | actives 1.8% (n = 330,000);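 active = inhibition above about 50% at the single tested dose, limit read from the data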;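 note: plate controls were DMSO wells with enzyme for no effect and DMSO wells lacking enzyme for full effect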
Apaf-1 inh: inhibitors of human Apaf-1 apoptosome; O14727; reconstituted apoptosome caspase-3 activity, DEVD-Rh110 fluorescence; inhibition, % at 20 µM; actives 0.71% (n = 330,000); AID 489030; active = inhibition of at least 40% at 20 µM;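 note: plate controls were DMSO wells for no effect and DEVD-CHO caspase inhibitor wells for full effect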
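Assay system – apoptosome proteins · Medium – Hepes buffer, pH 7.5 · Also added – cytochrome c with DEVD-Rh110 · Timing – 30 min compound preincubation, 50 min activation, room temperature · Detection – Rh110 fluorescence, excitation 480 nm, emission 540 nm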
Apaf-1 inh conf: Apaf-1 inhibition, single-dose confirmed; shares compounds with Apaf-1 inh; reconstituted apoptosome, caspase-3 DEVD-Rh110 fluorescence; inhibition, % at 20 µM; actives 25% (n = 1,800); AID 504614;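 active = mean inhibition of at least 40% at 20 µM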;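 note: plate controls were DMSO wells for no effect and DEVD-CHO caspase inhibitor control wells for full effect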
Rh110 quench: Rh110 signal interference in Apaf-1 inhibitor counter-screen; 1,800 tested, under 10 active; shares compounds with Apaf-1 inh; activation (fluorescence interference), % at 20 µM; Rh110 fluorescence interference, quenched caspase reaction;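 active = signal rise of 40% or more at 20 µM, treated as a fluorescence artifact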
Apaf1 inh interf: Apaf-1 inhibitor counter-screen fluorescence artifact; shares compounds with Apaf-1 inh; fluorescence interference counterscreen, Apaf-1 assay format; IC50, µM; 460 tested, under 10 active; call rule not given here
Active calls of the source: *; i = inactive; nt = no result shown. Hits are enriched below; roughly 3% of the tested compounds scored in any of these assays.

SMILES | SENP7 block | UBC13 polyUb | SENP8 block-1 | SENP8 block-2 | SENP6 block | Apaf-1 inh | Apaf-1 inh conf | Rh110 quench | others
CC(C)N1CC=C(c2c[nH]c3ccccc23)CC1 | -2 | -21 | -72 | -7 | 0 | 1 | nt | nt
O=S1(=O)N(CCN2CC=C(c3c[nH]c4cc(F)ccc34)CC2)c2cccc3c2N1CCC3 | -8 | 1 | -168 | -11 | -16 | 51* | 15 | -4
CC1CC2(C)C(CCC3C2CCC2(C)C(OP(=O)(N4CC4)N4CC4)CCC32)CC1=O (stereo not given) | nt | nt | 10 | nt | nt | nt | nt | nt
CN1CCc2cc3c(c4c2C1Cc1ccccc1-4)OCO3 (stereo not given) | 50* | -118 | -293 | 64* | 70* | 91* | 67* | 9 | Apaf1 inh interf=>100
CCC(c1nnnn1C1CCCC1)N1CCC2(CC1)C(=O)NCN2c1ccccc1 (stereo not given) | nt | nt | 16 | nt | nt | nt | nt | nt
Fc1ccccc1CNC1CN2CCC1CC2 (stereo not given) | 13 | 13 | 24 | 5 | -1 | -23 | nt | nt
COP(=O)(/C=C(\Cl)c1ccccc1)/C=C(\Cl)c1ccccc1 | 6 | 3 | 4 | 9 | 27 | 10 | nt | nt
Nc1c(C(=O)OCc2ccccc2)c2nc3ccccc3nc2n1Cc1cccs1 | 1 | -24 | -266 | -8 | 16 | 86* | 23 | 18
O=C1CC23c4ccccc4N4C(=O)CC5OCC=C6CN1C2CC6C5C43 (stereo not given) | nt | nt | -5 | nt | nt | nt | nt | nt
Cc1c2ccncc2c(C)c2c1[nH]c1ccccc12 | 0 | 39 | -383 | -23 | -16 | 67* | 37 | 12
CCCCOCCCn1c(N)c(C(=O)OC(C)COC)c2nc3ccccc3nc21 (stereo not given) | -1 | 14 | i | -5 | 2 | 0 | nt | nt
COC(=O)C1=C(c2ccc3ccccc3c2)C[C@@H]2CC[C@H]1N2C(=O)NC(C)C | 9 | -2 | 2 | -5 | 3 | 6 | nt | nt
O=[N+]([O-])c1ccc(NCCCN2CCOCC2)c2ncccc12 | 5 | -192 | 24 | -10 | 16 | 40* | 6 | 2
C[n+]1c(-c2ccccc2)c2cc(N)ccc2c2ccc(N)cc21 | 95* | -186 | 95* | 93* | 82* | 98* | 80* | 2 | Apaf1 inh interf=>100
CCOC(=O)[C@]12Cc3ccccc3[C@H]1N(CCC(=O)OC)C(=O)c1cc(OC)ccc12 | nt | nt | 5 | nt | nt | nt | nt | nt
COC(=O)C1=C(c2cccc(OCc3ccccc3)c2)C[C@@H]2CC[C@H]1N2C(=O)NC1CCN(Cc2ccccc2)CC1 | -19 | 36 | 12 | -10 | -8 | 48* | 11 | 4
O=[N+]([O-])c1ccc(N2CCCNCC2)c2ncccc12 | 31 | -141 | 33 | 12 | 14 | 45* | 18 | 13
Cc1ccc(C(=O)N2CC2C)cc1 (stereo not given) | nt | nt | 11 | nt | nt | nt | nt | nt
c1ccc(CCCN2CCN(CCOC(c3ccccc3)c3ccccc3)CC2)cc1 | -12 | 36 | 7 | -12 | -18 | 51* | 18 | 9
COCCNC(=O)c1c(NC(=O)c2ccco2)n(Cc2ccccc2)c2nc3ccccc3nc12 | 25 | -1 | -404 | 2 | 20 | 53* | 18 | 10
COC(=O)C1=C(c2ccc(Cl)c(C(F)(F)F)c2)C[C@@H]2CC[C@H]1N2C(=O)NCCOc1ccc(OC)cc1 | -4 | -5 | 6 | -16 | -16 | 40* | 19 | 5
Cc1cccc(C)c1-n1nnnc1C(C1CC1)N1CCC2(CC1)C(=O)NCN2c1ccccc1 (stereo not given) | nt | nt | 14 | nt | nt | nt | nt | nt
Fc1ccc(C(OCCN2CCCC2)c2ccc(F)cc2)cc1 | -5 | 15 | 17 | -2 | -6 | 8 | nt | nt
